The test system of series [1] is Mus musculus. Description: AUC (0 to infinity) in Por lox/lox wild type mouse at 2.5 mg/kg, po treated 10 days after 40 mg/kg, ip 3-methylcholanthrene administration by liquid chromatography-tandem mass spectrometry. The note with it: in vivo, 240 h. In kind it is ADME, organism-based, Plasma. Summed up:
(§1)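 Adult male mice (n = 3): Por lox/lox wild type, or RCN (Por lox/lox plus Cre under CYP1A1 promoter). Pretreated i.p. in corn oil with either 3-MC 40 mg/kg as a single dose, or BNF 80 mg/kg daily for 4 days. After 10 days, oral dosing at 2.5 mg/kg. Serial tail-vein blood was analysed by LC-MS/MS for parent drug; mean ± SD.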

A short description of series [2]: AUC (0 to infinity) in liver Por deleted-reductase conditional null mouse at 2.5 mg/kg, po treated 10 days after 40 mg/kg, ip 3-methylcholanthrene administration by liquid chromatography-tandem mass spectrometry. In kind it is ADME, organism-based. Conditions: in vivo. Summed up:
as §1

Series [3] is described as follows: AUC (0 to last) in Por lox/lox wild type mouse at 2.5 mg/kg, po treated 10 days after 40 mg/kg, ip 3-methylcholanthrene administration by liquid chromatography-tandem mass spectrometry. It counts as ADME, organism-based. Conditions: plasma. Summed up: as §1
The nature of series [4]: AUC (0 to last) in liver Por deleted-reductase conditional null mouse at 2.5 mg/kg, po treated 10 days after 40 mg/kg, ip 3-methylcholanthrene administration by liquid chromatography-tandem mass spectrometry. It counts as ADME, organism-based. The note with it: in vivo. Put shortly:
as §1

Series [5] can be described thus: Cmax in Por lox/lox wild type mouse at 2.5 mg/kg, po treated 10 days after 40 mg/kg, ip 3-methylcholanthrene administration by liquid chromatography-tandem mass spectrometry. The note with it: in vivo. In kind it is ADME, organism-based. Summed up: as §1
The nature of series [6]: Cmax in liver Por deleted-reductase conditional null mouse at 2.5 mg/kg, po treated 10 days after 40 mg/kg, ip 3-methylcholanthrene administration by liquid chromatography-tandem mass spectrometry. It counts as ADME, organism-based. The note with it: in vivo. Put shortly: as §1
Series [7] is described as follows: Clearance in liver Por deleted-reductase conditional null mouse at 2.5 mg/kg, po treated 10 days after 40 mg/kg, ip 3-methylcholanthrene administration by liquid chromatography-tandem mass spectrometry. It counts as ADME, organism-based. The note with it: in vivo. Put shortly: as §1
A short description of series [8]: AUC (0 to infinity) in Por lox/lox wild type mouse at 2.5 mg/kg, po treated 10 days after 80 mg/kg, ip beta-naphthoflavone administration by liquid chromatography-tandem mass spectrometry. The note with it: plasma. It counts as ADME, organism-based. Put shortly: as §1
Series [9] can be described thus: AUC (0 to infinity) in liver and gut Por deleted-reductase conditional null mouse at 2.5 mg/kg, po treated 10 days after 80 mg/kg, ip beta-naphthoflavone administration by liquid chromatography-tandem mass spectrometry. It counts as ADME, organism-based. Conditions: in vivo. Put shortly:
as §1

A short description of series [10]: AUC (0 to last) in Por lox/lox wild type mouse at 2.5 mg/kg, po treated 10 days after 80 mg/kg, ip beta-naphthoflavone administration by liquid chromatography-tandem mass spectrometry. It counts as ADME, organism-based. Conditions: plasma. Put shortly: as §1
Series [11] in a line: AUC (0 to last) in liver and gut Por deleted-reductase conditional null mouse at 2.5 mg/kg, po treated 10 days after 80 mg/kg, ip beta-naphthoflavone administration by liquid chromatography-tandem mass spectrometry. In kind it is ADME, organism-based. Conditions: in vivo. Summed up: as §1
The nature of series [12]: Cmax in Por lox/lox wild type mouse at 2.5 mg/kg, po treated 10 days after 80 mg/kg, ip beta-naphthoflavone administration by liquid chromatography-tandem mass spectrometry. The note with it: in vivo. It counts as ADME, organism-based. Put shortly:
as §1

The nature of series [13]: Cmax in liver and gut Por deleted-reductase conditional null mouse at 2.5 mg/kg, po treated 10 days after 80 mg/kg, ip beta-naphthoflavone administration by liquid chromatography-tandem mass spectrometry. It counts as ADME, organism-based. The note with it: in vivo. Summed up: as §1
The nature of series [14]: Clearance in Por lox/lox wild type mouse at 2.5 mg/kg, po treated 10 days after 80 mg/kg, ip beta-naphthoflavone administration by liquid chromatography-tandem mass spectrometry. Conditions: in vivo. It counts as ADME, organism-based. Put shortly:
as §1

A short description of series [15]: Clearance in liver and gut Por deleted-reductase conditional null mouse at 2.5 mg/kg, po treated 10 days after 80 mg/kg, ip beta-naphthoflavone administration by liquid chromatography-tandem mass spectrometry. Conditions: in vivo. In kind it is ADME, organism-based. Summed up:
as §1

The nature of series [16]: in vivo. Conditions: mouse, po, 2.5 mg/kg.
Series [17] in a line: in vivo. Conditions: mouse, po, 2.5 mg/kg. This is another data set of the same source.
Series [18] is described as follows: in vivo. The note with it: mouse, po, 2.5 mg/kg. This is another data set of the same source.
Series [19] in a line: in vivo. The note with it: mouse, po, 2.5 mg/kg. This is another data set of the same source.

A word on the AUC: it is the area under the concentration-time curve, a measure of exposure. For orientation: AUC(0-inf) means the area under the concentration-time curve extrapolated to infinity. High values mean more exposure, low ones less exposure. For orientation: AUC(0-t) means the area under the concentration-time curve up to a stated or last time point. Low values mean less exposure, high ones more exposure. In general, Cmax refers to the highest concentration seen after dosing. A word on the CL/F: it is clearance divided by bioavailability, as obtained after extravascular dosing. The half-life is the time needed for the level to fall by half in the phase considered. A high value points to slow decline. As to `Cc1ncc2n1-c1ccc(Cl)cc1C(c1ccccc1F)=NC2` [MIDAZOLAM], the exposure (AUC) in series [1] was found to be 8.7 µg·min/mL. For the same compound, the AUC(0-inf) in series [2] was 2250 ng·h/mL; in [8], 278 ng·h/mL; in series [9], 5830 ng·h/mL. For the same compound, the AUC(0-t) at 240 h in series [3] was 125 ng·h/mL; in series [4], 2100 ng·h/mL; in series [10], 228 ng·h/mL; in [11], 5520 ng·h/mL. The Cmax in series [5] was 110 ng/mL; in series [6], 900 ng/mL; in series [12], 140 ng/mL; in [13], 2300 ng/mL. Also, the CL/F worked out at 26.8 mL/min/kg in series [7], 180 mL/min/kg in [14] and 9.3 mL/min/kg in series [15]. The half-life at 240 h came out at 68 min in series [16], 128 min in [17], 115 min in series [18] and 114 min in [19].
